# Test results: ChEMBL document CHEMBL1649528 (Antimicrob Agents Chemother, 2009)
# pIC50: −log10 of the molar value.
# Key:
# [1] = tested on: West Nile virus; assay: Antiviral activity against West Nile virus infected in african green monkey Vero cells assessed as decrease in viral RNA synthesis after 24 hrs by luciferase reporter gene assay; assay type: functional, organism-based
# Method in brief: (§1)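 Stable Rluc-Neo-Rep replicon-bearing Vero cells (DENV-1 or WNV; kept in DMEM/10% FBS with 1 mg/ml G418, 37°C, 5% CO₂) treated with Cs at ≤8 μM. Read-out is replicon Renilla luciferase, and 50% effective concentration is taken from the dose response.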
# [2] = tested on: West Nile virus; assay: Antiviral activity against West Nile virus infected in human Huh7.5 cells assessed as decrease in viral replication at 8 uM after 24 hrs by luciferase reporter gene assay; assay type: functional; conditions: Huh-7, 24 h
# Method in brief: (§2)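 Huh-7.5 shRNA lines (CyPA knockdown sh-A and control sh-Fluc; puromycin 1 μg/ml) seeded at 2 × 10⁴/well and infected 24 h later with WNV VLP at 1 FFU/cell. Cs (0, 4 or 8 μM) or 1% ethanol added at once. Luciferase read at 24 h p.i. and expressed as % of ethanol-treated sh-Fluc. Mean ± SD of three independent experiments.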
# [3] = tested on: Yellow fever virus; assay: microbe, parasite or virus in culture; assay type: functional; conditions: Huh-7, 20 h
# [4] = tested on: dengue virus type 1; assay: Antiviral activity against Dengue virus 1 infected in human Huh7.5 cells assessed as decrease in viral RNA synthesis at 8 uM after => 20 hrs by luciferase reporter gene assay; assay type: functional; conditions: Huh-7, 20 h
# Method in brief: (§3)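 Rluc2A-Rep replicon RNA (10 μg; WNV or DENV-1) electroporated into Huh-7.5 cells, seeded at 4 × 10⁵/well, then treated at once with 8 μM Cs or 1% ethanol. Cells washed with cold PBS and lysed at time points, and lysates frozen at −80°C. Luciferase read on 20 μl lysate. Early signal (1–10 h p.t.) reflects translation and later signal (>10 h) reflects RNA replication.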
# [5] = tested on: dengue virus type 1; assay: Antiviral activity against Dengue virus 1 infected in african green monkey Vero cells assessed as decrease in viral RNA synthesis after 24 hrs by luciferase reporter gene assay; assay type: functional, organism-based; method in brief: as §1
# [6] = tested on: West Nile virus; assay: Antiviral activity against West Nile virus infected in human Huh7.5 cells assessed as decrease in viral RNA synthesis at 8 uM after => 20 hrs by luciferase reporter gene assay; assay type: functional; conditions: Huh-7, 20 h; method in brief: as §3
# [7] = tested on: West Nile virus; assay: Antiviral activity against West Nile virus infected in CyPA-deficient human Huh7.5 cells assessed as decrease in viral replication at 8 uM after 24 hrs by luciferase reporter gene assay; assay type: functional; conditions: Huh-7, 24 h; method in brief: as §2
# [8] = tested on: West Nile virus; assay: Antiviral activity against West Nile virus infected in CyPA-deficient human Huh7.5 cells assessed as decrease in viral replication at 4 uM after 24 hrs by luciferase reporter gene assay; assay type: functional; conditions: Huh-7, 24 h; method in brief: as §2
smiles,measurement,setting,value
C/C=C/C[C@@H](C)[C@@H](O)[C@H]1C(=O)N[C@@H](CC)C(=O)N(C)CC(=O)N(C)[C@@H](CC(C)C)C(=O)N[C@@H](C(C)C)C(=O)N(C)[C@@H](CC(C)C)C(=O)N[C@@H](C)C(=O)N[C@H](C)C(=O)N(C)[C@@H](CC(C)C)C(=O)N(C)[C@@H](CC(C)C)C(=O)N(C)[C@@H](C(C)C)C(=O)N1C [CYCLOSPORINE],pIC50,[1],5.10
same,inhibition at 8 µM,[2],4%
same,inhibition at 8 µM,[3],≥ 70%
same,inhibition at 8 µM,[4],≥ 70%
same,pIC50,[5],≥ 6.30
same,inhibition at 8 µM,[6],≥ 70%
same,inhibition at 8 µM,[7],2%
same,inhibition at 4 µM,[8],10%
